In ChEMBL document CHEMBL1137180, “Synthesis and structure-activity relationship of a novel sulfone series of TNF-alpha converting enzyme inhibitors” (Bioorg Med Chem Lett, 2004):

Tests used:
[1] = target: 72 kDa type IV collagenase (Homo sapiens, UniProt P08253); assay: inhibition of Matrix metalloprotease-2 (MMP-2)
Outline: (§1)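 Inhibition is reported as Ki (nM) against each isolated MMP. Each value comes from a single determination, with no replicates.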

[2] = target: Disintegrin and metalloproteinase domain-containing protein 17 (Sus scrofa, UniProt O77636); assay: Inhibition of porcine Tumor necrosis factor- alpha converting enzyme (TACE, ADAM17)
Sequence of Disintegrin and metalloproteinase domain-containing protein 17 (Sus scrofa, UniProt O77636) (O77636 whole entry, the tested form may be a part): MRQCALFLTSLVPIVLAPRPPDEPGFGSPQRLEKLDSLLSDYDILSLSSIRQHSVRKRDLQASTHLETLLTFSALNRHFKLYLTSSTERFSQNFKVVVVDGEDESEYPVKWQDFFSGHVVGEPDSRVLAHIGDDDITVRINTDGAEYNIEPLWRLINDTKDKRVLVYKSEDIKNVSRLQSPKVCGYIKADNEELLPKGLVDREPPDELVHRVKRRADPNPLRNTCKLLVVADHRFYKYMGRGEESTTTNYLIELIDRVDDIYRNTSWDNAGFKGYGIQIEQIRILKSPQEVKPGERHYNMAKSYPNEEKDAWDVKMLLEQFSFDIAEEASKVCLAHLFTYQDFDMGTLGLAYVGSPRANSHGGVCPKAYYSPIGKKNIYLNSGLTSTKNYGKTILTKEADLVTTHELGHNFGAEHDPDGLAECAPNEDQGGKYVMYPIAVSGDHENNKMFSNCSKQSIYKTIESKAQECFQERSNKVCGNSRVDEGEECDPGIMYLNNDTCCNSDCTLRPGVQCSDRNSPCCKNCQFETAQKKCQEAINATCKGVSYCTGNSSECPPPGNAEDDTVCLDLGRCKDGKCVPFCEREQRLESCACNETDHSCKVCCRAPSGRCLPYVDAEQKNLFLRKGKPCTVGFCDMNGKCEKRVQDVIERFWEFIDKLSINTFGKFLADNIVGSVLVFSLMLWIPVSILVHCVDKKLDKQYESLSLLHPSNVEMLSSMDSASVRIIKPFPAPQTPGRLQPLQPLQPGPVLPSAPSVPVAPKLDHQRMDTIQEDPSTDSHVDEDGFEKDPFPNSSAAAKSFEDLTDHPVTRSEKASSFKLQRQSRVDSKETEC

[3] = target: Disintegrin and metalloproteinase domain-containing protein 17 (Homo sapiens, UniProt P78536); assay: Effect on TNF-Alpha release in LPS-stimulated human whole blood assay; format: functional, tissue-based
Sequence of Disintegrin and metalloproteinase domain-containing protein 17 (Homo sapiens, UniProt P78536) (P78536 whole entry, the tested form may be a part): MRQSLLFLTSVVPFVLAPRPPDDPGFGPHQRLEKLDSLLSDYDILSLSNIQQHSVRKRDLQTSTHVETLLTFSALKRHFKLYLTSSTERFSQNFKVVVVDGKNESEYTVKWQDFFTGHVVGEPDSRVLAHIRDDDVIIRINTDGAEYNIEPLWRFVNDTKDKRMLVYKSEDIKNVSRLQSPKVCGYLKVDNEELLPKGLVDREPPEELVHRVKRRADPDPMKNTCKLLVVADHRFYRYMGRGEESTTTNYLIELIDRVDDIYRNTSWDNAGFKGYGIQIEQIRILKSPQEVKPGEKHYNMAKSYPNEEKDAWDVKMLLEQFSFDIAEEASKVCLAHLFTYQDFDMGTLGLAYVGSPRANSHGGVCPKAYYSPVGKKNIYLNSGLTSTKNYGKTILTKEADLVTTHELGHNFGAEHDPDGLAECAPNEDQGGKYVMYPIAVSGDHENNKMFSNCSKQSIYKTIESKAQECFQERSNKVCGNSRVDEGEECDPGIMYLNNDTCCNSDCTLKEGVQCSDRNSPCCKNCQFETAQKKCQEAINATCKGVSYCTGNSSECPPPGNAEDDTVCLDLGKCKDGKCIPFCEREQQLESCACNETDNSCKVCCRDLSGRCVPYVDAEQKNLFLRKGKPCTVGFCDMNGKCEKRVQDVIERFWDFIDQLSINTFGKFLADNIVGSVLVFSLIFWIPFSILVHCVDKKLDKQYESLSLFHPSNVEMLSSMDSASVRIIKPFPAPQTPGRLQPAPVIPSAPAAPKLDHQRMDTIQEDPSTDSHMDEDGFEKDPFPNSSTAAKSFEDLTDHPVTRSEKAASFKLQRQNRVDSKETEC

Collagenase 3 = Collagenase 3 (Homo sapiens, UniProt P45452); assay: Inhibition of Matrix metalloprotease-13 (MMP-13); outline: as §1
Caco-2 = assay: Permeability action in Caco-2 cells; format: functional, Homo sapiens
[4] = target: Matrix metalloproteinase-9 (Homo sapiens, UniProt P14780); assay: Inhibition of Matrix metalloprotease-9 (MMP-9); outline: as §1
Sequence of Matrix metalloproteinase-9 (P14780 whole entry): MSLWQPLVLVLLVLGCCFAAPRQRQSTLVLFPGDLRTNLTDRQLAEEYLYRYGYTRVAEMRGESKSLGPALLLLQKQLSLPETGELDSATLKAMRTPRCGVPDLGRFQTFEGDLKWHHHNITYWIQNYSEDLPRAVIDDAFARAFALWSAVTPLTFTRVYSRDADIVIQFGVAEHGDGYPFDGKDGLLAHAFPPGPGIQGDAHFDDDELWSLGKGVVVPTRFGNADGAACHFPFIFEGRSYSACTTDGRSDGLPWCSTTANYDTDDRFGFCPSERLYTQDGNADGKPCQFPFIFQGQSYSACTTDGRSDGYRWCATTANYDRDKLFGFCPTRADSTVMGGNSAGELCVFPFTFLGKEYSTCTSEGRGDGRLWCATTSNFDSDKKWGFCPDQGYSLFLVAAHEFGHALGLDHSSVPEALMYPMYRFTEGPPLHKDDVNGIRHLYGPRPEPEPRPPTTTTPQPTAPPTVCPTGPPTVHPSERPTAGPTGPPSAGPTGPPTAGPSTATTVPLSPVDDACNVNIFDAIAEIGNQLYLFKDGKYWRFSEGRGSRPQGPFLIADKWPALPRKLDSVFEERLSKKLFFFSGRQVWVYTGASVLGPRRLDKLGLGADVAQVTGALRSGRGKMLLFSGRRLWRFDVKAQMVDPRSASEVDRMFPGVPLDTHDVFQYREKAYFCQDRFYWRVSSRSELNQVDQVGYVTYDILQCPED

Interstitial collagenase = target: T1, Interstitial collagenase (Homo sapiens, UniProt P03956); assay: Inhibition of Matrix metalloprotease-1 (MMP-1); outline: as §1
T1 sequence (P03956 whole entry): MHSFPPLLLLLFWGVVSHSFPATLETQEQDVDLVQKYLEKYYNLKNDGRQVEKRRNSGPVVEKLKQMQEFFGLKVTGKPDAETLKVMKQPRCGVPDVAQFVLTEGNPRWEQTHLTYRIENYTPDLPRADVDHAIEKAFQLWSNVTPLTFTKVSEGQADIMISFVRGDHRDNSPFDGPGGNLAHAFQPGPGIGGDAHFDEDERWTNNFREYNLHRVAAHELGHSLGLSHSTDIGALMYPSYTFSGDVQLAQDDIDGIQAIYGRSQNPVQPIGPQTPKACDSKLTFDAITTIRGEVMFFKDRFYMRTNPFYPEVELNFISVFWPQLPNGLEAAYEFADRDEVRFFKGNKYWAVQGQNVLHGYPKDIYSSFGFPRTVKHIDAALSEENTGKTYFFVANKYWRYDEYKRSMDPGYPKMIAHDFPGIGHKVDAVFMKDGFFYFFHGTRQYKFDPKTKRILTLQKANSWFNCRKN

Mus musculus = assay: Compound was tested for anti TNF-alpha activity using LPS mouse model at 5 mg/kg p.o.; format: functional; settings: route oral

Sequence of 72 kDa type IV collagenase (P08253 whole entry): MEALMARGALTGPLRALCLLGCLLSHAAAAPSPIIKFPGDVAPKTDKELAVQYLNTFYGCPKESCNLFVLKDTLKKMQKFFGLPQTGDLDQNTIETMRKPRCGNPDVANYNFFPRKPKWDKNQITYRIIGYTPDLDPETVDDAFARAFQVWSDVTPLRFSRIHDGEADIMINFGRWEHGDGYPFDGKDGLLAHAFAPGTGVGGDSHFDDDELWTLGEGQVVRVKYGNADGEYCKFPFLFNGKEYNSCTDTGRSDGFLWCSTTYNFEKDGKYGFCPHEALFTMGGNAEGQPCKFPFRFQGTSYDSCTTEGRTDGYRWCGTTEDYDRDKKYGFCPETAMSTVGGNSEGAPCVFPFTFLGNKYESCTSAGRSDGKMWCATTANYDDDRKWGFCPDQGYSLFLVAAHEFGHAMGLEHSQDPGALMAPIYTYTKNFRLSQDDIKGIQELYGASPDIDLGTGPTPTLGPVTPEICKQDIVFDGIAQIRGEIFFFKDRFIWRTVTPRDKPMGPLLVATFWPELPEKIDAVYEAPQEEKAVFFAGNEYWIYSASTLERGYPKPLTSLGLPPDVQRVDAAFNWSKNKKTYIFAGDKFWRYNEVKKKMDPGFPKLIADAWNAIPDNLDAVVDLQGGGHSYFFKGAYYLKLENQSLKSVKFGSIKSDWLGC

SMILES | Ki [1] | IC50 [2] | IC50 [3] | Ki (Collagenase 3) | Caco-2 Papp (Caco-2) | Ki [4] | Ki (Interstitial collagenase) | inhibition in vivo at 5 mg/kg (Mus musculus)
Cc1cc(COc2ccc(S(=O)(=O)CC3(CC(=O)NO)CCCN3C)cc2)c2ccccc2n1 (stereo unspecified) | > 3.3 µM | 0.0029 µM | > 3 µM | 3.27 µM | 16 nm/s | > 2.1 µM | > 4.9 µM | –
Cc1cc(COc2ccc(S(=O)(=O)CC3CCNCC3C(=O)NO)cc2)c2ccccc2n1 (stereo unspecified) | > 3.3 µM | < 0.0015 µM | 0.25 µM | > 5 µM | 1 nm/s | > 2.1 µM | > 4.9 µM | –
Cc1cc(COc2ccc(S(=O)(=O)CC3(CC(=O)NO)CCCO3)cc2)c2ccccc2n1 (stereo unspecified) | > 3.3 µM | 0.001 µM | 0.913 µM | > 5 µM | 50 nm/s | > 2.1 µM | > 4.9 µM | 57%
Cc1cc(COc2ccc(S(=O)(=O)CC3NCCCC3C(=O)NO)cc2)c2ccccc2n1 (stereo unspecified) | > 3.3 µM | < 0.001 µM | 0.24 µM | 0.754 µM | 1 nm/s | > 2.1 µM | > 4.9 µM | –
Cc1cc(COc2ccc(S(=O)(=O)CC3(CC(=O)NO)CCCCN3C)cc2)c2ccccc2n1 (stereo unspecified) | > 3.3 µM | 0.0051 µM | > 3 µM | > 5 µM | 51 nm/s | > 2.1 µM | > 4.9 µM | –
Cc1cc(COc2ccc(S(=O)(=O)CC3CN(C)CCC3C(=O)NO)cc2)c2ccccc2n1 (stereo unspecified) | > 3.3 µM | < 0.0019 µM | 0.19 µM | > 5 µM | 1 nm/s | > 2.1 µM | > 4.9 µM | –
Cc1cc(COc2ccc(S(=O)(=O)CC3(CC(=O)NO)CCCN(C(C)C)C3)cc2)c2ccccc2n1 (stereo unspecified) | > 3.3 µM | 0.0027 µM | 0.506 µM | > 5 µM | 2 nm/s | > 2.1 µM | > 4.9 µM | –
Cc1cc(COc2ccc(S(=O)(=O)CC3(CC(=O)NO)CCCC3)cc2)c2ccccc2n1 | 1.57 µM | < 0.0008 µM | 0.42 µM | 0.804 µM | 180 nm/s | 1.51 µM | > 4.9 µM | –
Cc1cc(COc2ccc(S(=O)(=O)CC3(CC(=O)NO)CCN(C(C)C)C3)cc2)c2ccccc2n1 (stereo unspecified) | 1.33 µM | 0.0016 µM | 0.077 µM | 0.653 µM | 2 nm/s | 2.1 µM | > 4.9 µM | 37%
CCC(C)N1CCCCC1(CC(=O)NO)CS(=O)(=O)c1ccc(OCc2cc(C)nc3ccccc23)cc1 (stereo unspecified) | > 3.3 µM | < 0.048 µM | – | – | – | > 5 µM | > 4.9 µM | –
Cc1cc(COc2ccc(S(=O)(=O)CC3(CC(=O)NO)CCNC3)cc2)c2ccccc2n1 (stereo unspecified) | > 3.3 µM | 0.0015 µM | 0.076 µM | 3.27 µM | 1 nm/s | > 2.1 µM | > 4.9 µM | 34%
Cc1cc(COc2ccc(S(=O)(=O)CC3(CC(=O)NO)CCCN3CC(C)C)cc2)c2ccccc2n1 (stereo unspecified) | 1.33 µM | 0.02 µM | – | > 5 µM | 7 nm/s | > 2.1 µM | > 4.9 µM | –
Cc1cc(COc2ccc(S(=O)(=O)CC3(CC(=O)NO)CCNCC3)cc2)c2ccccc2n1 | > 3.3 µM | 0.014 µM | – | > 5 µM | 1 nm/s | > 2.1 µM | > 4.9 µM | 57%
Cc1cc(COc2ccc(S(=O)(=O)CC3(CC(=O)NO)CCOCC3)cc2)c2ccccc2n1 | > 3.3 µM | < 0.001 µM | 0.258 µM | > 5 µM | – | > 2.1 µM | > 4.9 µM | –
Cc1cc(COc2ccc(S(=O)(=O)CC3CCN(C(C)C)CC3C(=O)NO)cc2)c2ccccc2n1 (stereo unspecified) | > 3.3 µM | < 0.011 µM | > 1 µM | > 5 µM | 6.5 nm/s | > 2.1 µM | > 4.9 µM | –
Cc1cc(COc2ccc(S(=O)(=O)CC3(CC(=O)NO)CCN(C)CC3)cc2)c2ccccc2n1 | > 3.3 µM | < 0.002 µM | 0.102 µM | 2.61 µM | 2 nm/s | > 2.1 µM | > 4.9 µM | –
Cc1cc(COc2ccc(S(=O)(=O)CC3CCN(C)CC3C(=O)NO)cc2)c2ccccc2n1 (stereo unspecified) | > 3.3 µM | 0.0065 µM | 0.51 µM | > 5 µM | 2 nm/s | > 2.1 µM | > 4.9 µM | –
Cc1cc(COc2ccc(S(=O)(=O)CC3(CC(=O)NO)COC3)cc2)c2ccccc2n1 | > 3.3 µM | 0.001 µM | 0.595 µM | > 5 µM | – | > 2.1 µM | > 4.9 µM | –
Cc1cc(COc2ccc(S(=O)(=O)CC3C(C(=O)NO)CCCN3C)cc2)c2ccccc2n1 (stereo unspecified) | > 3.3 µM | < 0.0011 µM | > 3 µM | > 5 µM | – | > 2.1 µM | > 4.9 µM | –
CC(=O)N1CCCC1(CC(=O)NO)CS(=O)(=O)c1ccc(OCc2cc(C)nc3ccccc23)cc1 (stereo unspecified) | > 3.3 µM | 0.66 µM | – | > 5 µM | 6 nm/s | > 2.1 µM | > 4.9 µM | –
CCCCCN1CCC(CC(=O)NO)(CS(=O)(=O)c2ccc(OCc3cc(C)nc4ccccc34)cc2)C1 (stereo unspecified) | > 3.3 µM | 0.0034 µM | 0.418 µM | 1.76 µM | – | > 2.1 µM | > 4.9 µM | 22%
Cc1cc(COc2ccc(S(=O)(=O)CC3(CC(=O)NO)CCCN3)cc2)c2ccccc2n1 (stereo unspecified) | > 3.3 µM | 0.001 µM | 0.403 µM | > 5 µM | 4 nm/s | > 2.1 µM | > 4.9 µM | 19%
Cc1cc(COc2ccc(S(=O)(=O)CC3(CC(=O)NO)CCCCC3)cc2)c2ccccc2n1 | 1.4 µM | < 0.001 µM | 0.867 µM | 1.21 µM | 220 nm/s | > 2.1 µM | > 4.9 µM | 59%
Cc1cc(COc2ccc(S(=O)(=O)CC3(CC(=O)NO)CCN(C)C3)cc2)c2ccccc2n1 (stereo unspecified) | > 3.3 µM | 0.0032 µM | 0.109 µM | > 5 µM | 3 nm/s | > 2.1 µM | > 4.9 µM | 28%
